SIRT5 inh – sirtuin-5 (human) deacylase inhibition; Q9NXA8; Purified SirT5, succinyl-peptide AMC, trypsin-coupled fluorescence; inhibition, % at 15 µM; 330,000 compounds, 1.1% hits; AID 652115; in the data active = inhibition above about 15%
E-selectin induc – E-selectin induction on HUVECs; P16581; HUVEC E-selectin immunofluorescence imaging; normalized: neutral wells 0, TNF-alpha wells 100; activation, % at 7.58 µM; 260,000 compounds, 0.37% hits;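 active = mean E-selectin-positive cell signal at least 10% of the positive control, reached in at least 60% of replicates, without over 20% cell loss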
Target sequence (P16581 whole entry, looked up): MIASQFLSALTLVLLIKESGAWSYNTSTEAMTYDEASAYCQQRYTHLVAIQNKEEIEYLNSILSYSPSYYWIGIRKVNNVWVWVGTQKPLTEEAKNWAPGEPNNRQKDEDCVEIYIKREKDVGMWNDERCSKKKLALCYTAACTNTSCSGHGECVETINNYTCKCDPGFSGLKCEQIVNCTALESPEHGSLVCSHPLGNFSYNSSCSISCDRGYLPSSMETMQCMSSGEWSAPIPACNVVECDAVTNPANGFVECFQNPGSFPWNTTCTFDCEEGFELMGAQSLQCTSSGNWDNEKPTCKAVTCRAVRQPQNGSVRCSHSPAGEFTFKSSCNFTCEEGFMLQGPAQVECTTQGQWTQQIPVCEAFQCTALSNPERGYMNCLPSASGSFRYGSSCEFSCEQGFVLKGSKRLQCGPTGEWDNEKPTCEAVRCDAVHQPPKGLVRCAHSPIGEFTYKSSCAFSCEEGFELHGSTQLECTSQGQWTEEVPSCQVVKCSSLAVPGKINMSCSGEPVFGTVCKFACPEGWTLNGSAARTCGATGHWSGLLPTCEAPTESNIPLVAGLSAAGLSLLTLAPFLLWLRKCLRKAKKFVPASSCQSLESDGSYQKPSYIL
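System: HUVEC / Compound: single concentration / Signal: immunofluorescence imaging / Read-out: percent E-selectin-positive cells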
DENV2 CPE – inhibitors of DENV2 cytopathic effect; CPE inhibition, % at 9.99 µM; DENV2-infected cells, cytopathic effect rescue, plate reader; AID 651640; 350,000 compounds, 1.7% hits; in the data active = CPE inhibition above about 20%, passing the limit was not always enough; tested in BHK-21 cells;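 note: 0% = median of neutral control wells and 100% = median of positive control wells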
Numbers without * were called inactive. Compounds with a hit are over-represented: about 2.9% of the library has one in this group of screens.

For O=C(NCc1ccccc1)[C@H]1CCCN1C(=O)[C@H]1CCCN1C(=O)c1ccccc1 the results were E-selectin induc 0 and DENV2 CPE 10.
Screening CN(CC(=O)Nc1ccccc1Br)C(=O)c1cccc(S(=O)(=O)NCc2ccccc2)c1 returned SIRT5 inh -1, E-selectin induc 0 and DENV2 CPE 3.
`Cc1ccc(S(=O)(=O)N2CCN(C(=S)NCC3CCCO3)CC2)cc1` (centres undefined) gave SIRT5 inh 4, E-selectin induc 0 and DENV2 CPE -4.
Screening O=C1CCCC/C=C\C[C@H](CC(=O)N(CCO)Cc2ccccc2)C(=O)NC[C@H](c2ccccc2)O1 returned E-selectin induc 0 and DENV2 CPE 130*.
Cc1onc(-c2ccccc2)c1-c1ccnn1C(=O)NC(C)C was read as SIRT5 inh 0 and DENV2 CPE -1.
Screening CC(C)(C)OC(=O)N[C@H]1C=C[C@@H](CC(=O)OCC(F)(F)F)C1 returned E-selectin induc 0 and DENV2 CPE 36*.
COC(=O)C1=NNC(C(=O)c2ccco2)C1c1ccccc1 (centres undefined) was read as SIRT5 inh 22* and DENV2 CPE -2.
O=C(O)CCC(=O)N1N=C(c2ccc(Br)cc2)CC1c1cccs1 (centres undefined) was read as SIRT5 inh -5 and DENV2 CPE -5.
`O=C1N(c2ccccc2)C[C@@H]2C[C@@H](c3cccs3)N3CCC[C@@]123` gave SIRT5 inh -1, E-selectin induc 0 and DENV2 CPE -4.
For C=CC[C@@H](CC(=O)N[C@@H](CO)Cc1ccccc1)C(=O)N[C@H](COC(=O)[C@@H](CC=C)Cc1ccc(F)cc1)C(C)(C)C the results were SIRT5 inh 5, E-selectin induc 1 and DENV2 CPE 1.
`Cc1ccc(C)c(-n2cc(CNC(C)Cn3cncn3)c(-c3ccccc3)n2)c1` (centres undefined) gave SIRT5 inh -1, E-selectin induc 1 and DENV2 CPE 10.
CCCN(C)C[C@@H]1Oc2cc(-c3ccncc3)ccc2S(=O)(=O)N([C@@H](C)CO)C[C@@H]1C was read as SIRT5 inh 12, E-selectin induc 0 and DENV2 CPE -4.
`CO[C@@H]1CN(C)C(=O)c2cc(NC(=O)Nc3ccccc3F)ccc2OC[C@H](C)N(Cc2ccccc2C(=O)O)C[C@H]1C` gave E-selectin induc 0 and DENV2 CPE -11.
Screening FC(F)(F)c1ccc2c(c1)NCC1CCCN21 (centres undefined) returned E-selectin induc 5 and DENV2 CPE 5.
C[C@@H]1CN([C@H](C)CO)C(=O)c2cc(Br)cnc2O[C@H]1CN(C)Cc1cccnc1 was read as SIRT5 inh 10, E-selectin induc 0 and DENV2 CPE 6.
For Cc1ccc(C(=O)NCCSc2ccc(Cl)cc2)cc1S(=O)(=O)Nc1ccccc1 the results were SIRT5 inh -1 and DENV2 CPE 4.
Screening COC(=O)c1ccc([C@H]2CC(=O)O2)cc1 returned SIRT5 inh 0 and DENV2 CPE 76*.
`COc1cc(/C=C2/C(=O)NN(c3ccc(F)cc3)C2=O)cc(Cl)c1O` gave SIRT5 inh -3, E-selectin induc 0 and DENV2 CPE -3.
C=CC[C@@H](CC(=O)N[C@H](CO)Cc1ccccc1)C(=O)N[C@@H](C)COC(=O)[C@@H](CC=C)Cc1ccc(F)cc1 was read as E-selectin induc 0 and DENV2 CPE 41*.
COc1cccc(NC(=O)N2CC(=O)N3[C@H](CO)[C@H](c4ccc(C#CCC5CCCC5)cc4)[C@H]3C2)c1 was read as SIRT5 inh 22*, E-selectin induc 0 and DENV2 CPE -6.
`CCOC(=O)c1cc(-c2csc(COc3ccc(Cl)cc3)n2)on1` gave SIRT5 inh 0, E-selectin induc inconclusive and DENV2 CPE 0.
For Cc1ccccc1S(=O)(=O)N1CC(=O)N2[C@H](C1)[C@@H](c1ccc(C#Cc3ccccc3)cc1)[C@@H]2CO the results were SIRT5 inh -44, E-selectin induc 0 and DENV2 CPE 2.
COc1cccc(C(=O)Nc2ccc3c(c2)C(=O)N(C)C[C@H](OC)[C@@H](C)CN(CCc2ccccc2)[C@@H](C)CO3)c1 was read as SIRT5 inh 18*, E-selectin induc 0 and DENV2 CPE -4.
For COc1cccc(S(=O)(=O)N(C)C[C@H]2Oc3cc(C4=CCCCC4)ccc3S(=O)(=O)N([C@@H](C)CO)C[C@@H]2C)c1 the results were SIRT5 inh -1, E-selectin induc 0 and DENV2 CPE -1.

Screening data deposited in PubChem by Broad Institute.
